ChEMBL document CHEMBL1147036, “An NQO1- and PARP-1-mediated cell death pathway induced in non-small-cell lung cancer cells by beta-lapachone” (2007)
Active and inactive are the calls of the source. The calls are words filed in the database; no cut-off is given here.

Legend:
[1] = system: NCI-H596; assay: Reversal of induction of NAD+ depletion in NQO1 expressing human H596 cells at 10 uM in presence of 40 uM dicoumarol by luciferase based bioluminescence assay; type: functional, cell-based
Method in brief: (§1)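 10 μM drug ± 40 μM DIC; intracellular NAD+ measured at set times and expressed as % treated/control. Means ± SE of at least three independent experiments, each in duplicate.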

[2] = system: A549; assay: Reversal of induction of NAD+ depletion in NQO1 expressing human A549 cells at 10 uM in presence of 40 uM dicoumarol by luciferase based bioluminescence assay; type: functional, cell-based; method in brief: as §1
[3] = system: A549; assay: Reversal of PARP1 hyperactivation in NQO1 expressing human A549 cells assessed as PAR formation in presence of 3-aminobenzamide; type: functional, cell-based
Method in brief: (§2)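 Cells pretreated 2 h with or without 25 mM 3-aminobenzamide, then exposed to drug with or without 3-AB for 20 min; PAR formation read by Western blot.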

[4] = system: NCI-H596; assay: Reversal of PARP1 hyperactivation in NQO1 expressing human H596 cells assessed as PAR formation in presence of 3-aminobenzamide; type: functional, cell-based; method in brief: as §2
[5] = system: A549; assay: Reversal of induction of cell death in human A549 cells in presence of 3-aminobenzamide at 10 uM after 48 hrs by TUNEL assay; type: functional, cell-based
[6] = system: A549; assay: Reversal of induction of DNA damage in human A549 cells in presence of 3-aminobenzamide at 10 uM after 2 hrs; type: functional, cell-based
[7] = system: A549; assay: Reversal of cell death in human A549 cells at 10 uM in presence of 3-aminobenzamide after 2 hrs; type: functional, cell-based
[8] = system: A549; assay: Reversal of PARP1 hyperactivation in NQO1 expressing human A549 cells assessed as PAR formation at 6 uM in presence of 1,2-bis(2-aminophenoxy)ethane-N,N,N',N'-tetraacetic acid acetoxymethyl ester; type: functional, cell-based
Method in brief: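 A549 cells pretreated with 5 μM BAPTA-AM or mock, then exposed to 6 μM drug for 10 min; lysates probed for PAR by Western blot.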

[9] = system: A549; assay: Reversal of induction of NAD+ depletion in NQO1 expressing human A549 cells at 6 uM in presence of 1,2-bis(2-aminophenoxy)ethane-N,N,N',N'-tetraacetic acid acetoxymethyl ester; type: functional, cell-based
Method in brief: (§3)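 A549 cells pretreated with 5 μM BAPTA-AM or mock, then given 6 μM drug for 1 h; percent NAD+ loss measured as surrogate of PARP-1 hyperactivation, expressed as % of control.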

[10] = system: A549; assay: Reversal of cell death in NQO1 expressing human A549 cells at 6 uM in presence of 1,2-bis(2-aminophenoxy)ethane-N,N,N',N'-tetraacetic acid acetoxymethyl ester; type: functional, cell-based
[11] = system: A549; assay: Induction of NAD+ depletion in NQO1 expressing human A549 cells at 6 uM after 1 hr by luciferase based bioluminescence assay; type: functional; method in brief: as §3
[12] = system: NCI-H596; assay: Induction of DNA damage in NQO1 expressing human H596 cells at 10 uM in presence of dicoumarol after 2 hrs by alkaline comet tail assay; type: functional, cell-based
Method in brief: (§4)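 Cells exposed 10 μM drug for 2 h, ± 50 μM DIC; 2 mM H2O2 for 2 h as positive control. Alkaline comet assay, SYBR Green staining, fluorescence microscopy; tail lengths quantified in arbitrary units. Means ± SE from three experiments.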

[13] = system: A549; assay: Induction of DNA damage in NQO1 expressing human A549 cells at 10 uM in presence of dicoumarol after 2 hrs by alkaline comet tail assay; type: functional, cell-based; method in brief: as §4
[14] = system: NCI-H596; assay: Reversal of induction of PARP1 hyperactivation in NQO1 expressing human H596 cells assessed as PAR accumulation at 10 uM for 10 mins by Western blot; type: functional, cell-based
[15] = system: A549; assay: Reversal of induction of nucleotide depletion in NQO1 expressing human A549 cells in presence of 3-aminobenzamide by luciferase based bioluminescence assay; type: functional, cell-based
Method in brief: (§5)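 Cells pretreated 2 h ± 25 mM 3-AB, then drug ± 3-AB; harvested at set times. NAD+ as % treated/control; ATP by luciferase bioluminescence of whole-cell extracts. Means ± SE of three experiments.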

[16] = system: NCI-H596; assay: Reversal of induction of nucleotide depletion in NQO1 expressing human H596 cells in presence of 3-aminobenzamide by luciferase based bioluminescence assay; type: functional, cell-based; method in brief: as §5
[17] = system: NCI-H596; assay: Cytotoxicity against NQO1 expressing human H596 cells assessed as long term survival at =>5 uM for 2 hrs; type: functional, cell-based
Method in brief: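 Isogenic H596 lines (retroviral NQO1 or empty vector, pooled, puromycin 1.0 μg/ml selected) in DMEM/10% FBS, 37°C, 5% CO2. Drug given 2 h, then removed; relative survival from DNA content after 7 days' growth. Confirmed by colony formation; means ± SE of three experiments in triplicate.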

[18] = system: A549; assay: Cytotoxicity against NQO1 expressing human A549 cells after 2 hrs; type: functional; conditions: A549, 2 h, read-out: LD50 (the source's name)
Method in brief: (§6)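 Long-term relative survival assay: cells exposed to drug for 2 h (A549 with or without 50 μM dicoumarol), drug removed, then grown 7 days post-treatment in DMEM with 10% FBS at 37°C, 5% CO2. Survival read from DNA content and confirmed by colony-forming ability. LD50 from dose-response; means ± SE, at least three experiments in triplicate. H596 line stably expressing NQO1 via retroviral vector, puromycin-selected.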

[19] = Cytotoxicity against NQO1 expressing human H596 cells after 2 hrs; type: functional; conditions: NCI-H596, 2 h, read-out: LD50 (the source's name); method in brief: as §6
[20] = system: NCI-H596; assay: Induction of oxidative stress in NQO1 expressing human H596 cells assessed as reactive oxygen species generation at 10 uM after 1 hr by flow cytometry; type: functional, cell-based
Method in brief: (§7)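 Cells given 10 μM drug ± 50 μM DIC; ROS monitored over a time course by conversion of chloromethyl-dichlorodihydrofluorescein diacetate to fluorescent product, read by flow cytometry. 2 mM H2O2 or 10 μM antimycin A for 20 min as positive controls. Means ± SE, three experiments in duplicate.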

[21] = system: A549; assay: Induction of oxidative stress in NQO1 expressing human A549 cells assessed as reactive oxygen species generation at 10 uM after 1 hr by flow cytometry; type: functional, cell-based; method in brief: as §7
[22] = system: NCI-H596; assay: Induction of DNA damage in NQO1 expressing human H596 cells at 10 uM after 2 hrs by alkaline comet tail assay; type: functional, cell-based; method in brief: as §4
[23] = system: A549; assay: Induction of DNA damage in NQO1 expressing human A549 cells at 10 uM after 2 hrs by alkaline comet tail assay; type: functional, cell-based; method in brief: as §4
[24] = system: NCI-H596; assay: Induction of DNA damage in NQO1 deficient human H596 cells at 10 uM after 2 hrs by alkaline comet tail assay; type: functional, cell-based; method in brief: as §4
[25] = system: NCI-H596; assay: Induction of PARP1 hyperactivation in NQO1 expressing human H596 cells assessed as PAR accumulation at 10 uM for 10 mins by Western blot; type: functional, cell-based
[26] = system: A549; assay: Induction of PARP1 hyperactivation in NQO1 expressing human A549 cells assessed as PAR accumulation at 10 uM for 10 mins by Western blot; type: functional, cell-based
[27] = system: NCI-H596; assay: Induction of PARP1 hyperactivation in NQO1 deficient human H596 cells assessed as PAR accumulation at 10 uM for 10 mins by Western blot; type: functional, cell-based
[28] = system: NCI-H596; assay: Induction of ATP depletion in NQO1 expressing human H596 cells at 10 uM by luciferase based bioluminescence assay; type: functional, cell-based
Method in brief: (§8)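 Cells exposed to 10 μM drug, harvested at set times; ATP measured in whole-cell extracts by luciferase bioluminescence. DIC coadded with drug in NQO1 inhibition arms. Means ± SE, three or more experiments in triplicate.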

[29] = system: A549; assay: Induction of ATP depletion in NQO1 expressing human A549 cells at 10 uM by luciferase based bioluminescence assay; type: functional, cell-based; method in brief: as §8
[30] = system: NCI-H596; assay: Induction of NAD+ depletion in NQO1 expressing human H596 cells at 10 uM by luciferase based bioluminescence assay; type: functional, cell-based; method in brief: as §1
[31] = system: A549; assay: Induction of NAD+ depletion in NQO1 expressing human A549 cells at 10 uM by luciferase based bioluminescence assay; type: functional, cell-based; method in brief: as §1
[32] = system: NCI-H596; assay: Reversal of PAR-polymer formation in NQO1 expressing human H596 cells at 10 uM in presence of 50 uM dicoumarol; type: functional, cell-based
[33] = system: A549; assay: Reversal of PAR-polymer formation in NQO1 expressing human A549 cells at 10 uM in presence of 50 uM dicoumarol; type: functional, cell-based
[34] = system: NCI-H596; assay: Reversal of induction of ATP depletion in NQO1 expressing human H596 cells at 10 uM in presence of 40 uM dicoumarol by luciferase based bioluminescence assay; type: functional, cell-based; method in brief: as §8
[35] = system: A549; assay: Reversal of induction of ATP depletion in NQO1 expressing human A549 cells at 10 uM in presence of 40 uM dicoumarol by luciferase based bioluminescence assay; type: functional, cell-based; conditions: in the assay text read “50 uM dicoumarol” for “40 uM dicoumarol”; method in brief: as §8

SMILES: CC1(C)CCC2=C(O1)c1ccccc1C(=O)C2=O [LAPACHONE]
- Activity [1]: Active
- Activity [2]: Active
- Activity [3]: Active
- Activity [4]: Active
- Activity [5]: Active
- Activity [6]: Active
- Activity [7]: Active
- Activity [8]: Active
- Activity [9]: Active
- Activity [10]: Active
- Activity [11]: 43%
- Activity [12]: inactive
- Activity [13]: inactive
- Activity [14]: Active
- Activity [15]: Active
- Activity [16]: Active
- Activity [17]: Active
- CC50 [18]: 2.5 µM
- CC50 [19]: 4 µM
- Activity [20]: Active
- Activity [21]: Active
- Activity [22]: Active
- Activity [23]: Active
- Activity [24]: inactive
- Activity [25]: Active
- Activity [26]: Active
- Activity [27]: inactive
- Activity [28]: Active
- Activity [29]: Active
- Activity [30]: Active
- Activity [31]: Active
- Activity [32]: Active
- Activity [33]: Active
- Activity [34]: Active
- Activity [35]: Active
